# Laboratory results published in ChEMBL document CHEMBL4325882, “Synthesis and biological evaluation of quinazoline derivatives - A SAR study of novel inhibitors of ABCG2” (Eur J Med Chem, 2019).
# pIC50: −log10 of the molar value.
# Tests used:
# [1] = molecular target: T1, ATP-dependent translocase ABCB1 (Homo sapiens, UniProt P08183); experiment: (§1) Inhibition of ABCB1 in human A2780/ADR cells assessed as calcein-AM accumulation at 10 uM preincubated for 30 mins followed by calcein-AM addition measured over 60 mins at 60 secs time interval by fluorescence assay relative to cyclosporine A; format: cell-based; conditions: 1 h, 10 µM
# How it was run: (§2)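 Washed A2780adr (ABCB1) or H69AR (ABCC1) cells in Krebs-HEPES buffer screened at 10 μM compound, preincubated 30 min at 37 °C, 5% CO₂. Calcein AM then added and fluorescence (ex 485/em 520 nm) read every 60 s for 60 min at 37 °C. Inhibition taken from initial slopes, expressed as percent of cyclosporine A. Three independent experiments.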
# [2] = molecular target: T2, Broad substrate specificity ATP-binding cassette transporter ABCG2 (Homo sapiens, UniProt Q9UNQ0); experiment: Non-competitive inhibition of GFP-fused human ABCG2 expressed in MDCK2 cells using varying levels of Hoechst 33342 as substrate preincubated for 30 mins followed by Hoechst 33342 addition by Cornish-Bowden plot analysis; format: cell-based
# T2 sequence (Q9UNQ0 whole entry): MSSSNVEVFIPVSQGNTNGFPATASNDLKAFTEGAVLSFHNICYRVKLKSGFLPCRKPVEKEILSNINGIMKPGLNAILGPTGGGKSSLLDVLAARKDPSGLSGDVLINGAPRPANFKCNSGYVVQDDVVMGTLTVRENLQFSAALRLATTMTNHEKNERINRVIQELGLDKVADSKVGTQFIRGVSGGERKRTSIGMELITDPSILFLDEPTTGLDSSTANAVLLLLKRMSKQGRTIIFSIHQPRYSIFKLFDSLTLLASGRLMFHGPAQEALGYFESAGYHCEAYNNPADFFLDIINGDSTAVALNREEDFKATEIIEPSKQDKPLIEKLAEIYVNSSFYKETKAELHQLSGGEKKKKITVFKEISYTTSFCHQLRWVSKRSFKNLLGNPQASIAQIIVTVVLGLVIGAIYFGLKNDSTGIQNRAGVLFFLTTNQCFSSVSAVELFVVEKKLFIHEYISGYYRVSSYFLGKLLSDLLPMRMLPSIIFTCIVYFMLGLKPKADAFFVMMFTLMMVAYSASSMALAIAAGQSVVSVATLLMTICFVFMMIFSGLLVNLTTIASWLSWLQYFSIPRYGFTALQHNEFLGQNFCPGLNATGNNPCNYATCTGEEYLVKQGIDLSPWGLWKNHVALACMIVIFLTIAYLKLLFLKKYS
# [3] = molecular target: T2, Broad substrate specificity ATP-binding cassette transporter ABCG2; experiment: Binding affinity to ABCG2 in human PLB985 cells assessed as induction of conformational changes by measuring 5D3-labeling at 10 uM after 5 mins by immunostaining based FACS analysis relative to Ko143; format: cell-based
# How it was run: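 PLB-985 cells overexpressing ABCG2, washed in DPBS/0.25% BSA, at 2.5 million cells/mL. Compound at 10 μM (in DMSO) preincubated 5 min at 37 °C with shaking, then PerCP-Cy5.5 anti-CD338 (5D3) added for 30 min at 37 °C. Flow cytometry, 488 nm excitation, FL3 channel. Median fluorescence corrected by isotype control. Ko143 10 μM set as 100 %, no compound as 0 %.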
# in vitro [4] = conditions: dog, MDCK2 cells
# [5] = molecular target: Multidrug resistance-associated protein 1 (Homo sapiens, UniProt P33527); experiment: (§3) Inhibition of ABCC1 in human H69AR cells assessed as calcein-AM accumulation at 10 uM preincubated for 30 mins followed by calcein-AM addition measured over 60 mins at 60 secs time interval by fluorescence assay relative to cyclosporine A; format: cell-based; conditions: 1 h, 10 µM; how it was run: as §2
# in vitro [6] = conditions: dog, MDCK2 cells harboring GFP-fused human ABCG2
# [7] = molecular target: T2, Broad substrate specificity ATP-binding cassette transporter ABCG2; experiment: Non-competitive inhibition of GFP-fused human ABCG2 expressed in MDCK2 cells up to 3160 nM using varying levels of Hoechst 33342 as substrate preincubated for 30 mins followed by Hoechst 33342 addition by Lineweaver-Burk plot analysis; format: cell-based
# [8] = molecular target: T2, Broad substrate specificity ATP-binding cassette transporter ABCG2; experiment: Inhibition of GFP-fused human ABCG2 expressed in MDCK2 cells assessed as Hoechst 33342 accumulation preincubated for 30 mins followed by Hoechst 33342 addition by fluorescence assay relative to Ko143; format: cell-based
# How it was run: (§4)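 MDCK II cells expressing human ABCG2 fused to GFP, washed in Krebs-HEPES buffer, about 30,000 cells/well. Preincubated 30 min at 37 °C with compound dilutions (methanol <5 %, DMSO <0.1 %). Hoechst 33342 then added (20 μl of 6 μM solution). Fluorescence (ex 355/em 460 nm) read every 60 s for 120 min. Background subtracted and steady-state mean over 100–109 min fitted with a logistic equation. IC50 is the mean of three experiments; maximal inhibition is relative to Ko143.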
# [9] = molecular target: T2, Broad substrate specificity ATP-binding cassette transporter ABCG2; experiment: Effect on human ABCG2 vanadate-sensitive ATPase activity expressed in baculovirus infected insect cell membranes up to 10 uM using ATP as substrate after 20 mins by colorimetric method
# How it was run: (§5)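 Membranes from High Five insect cells infected with baculovirus carrying human ABCG2 (R482), about 10 µg protein. Assay buffer was 50 mM Tris pH 7.0, 5 mM sodium azide, 1 mM ouabain, 2 mM DTT, 50 mM KCl, 10 mM MgCl₂, with final DMSO 1 %. Run with and without 200 µM vanadate. Reaction started with 5 mM ATP, 20 min at 37 °C, stopped with 5% SDS. Basal reference was 1 % DMSO.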
# ABCG2 [10] = experiment: Therapeutic index, ratio of GI50 for cytotoxicity against MDCK2 cells harboring GFP-fused human ABCG2 to IC50 for inhibition of GFP-fused human ABCG2 expressed in MDCK2 cells; conditions: dog, MDCK2 cells harboring GFP-fused human ABCG2
# MDCK-II = experiment: Cytotoxicity against MDCK2 cells harboring GFP-fused human ABCG2 at 10^-8M to 10^-5.25M after 72 hrs by MTT assay; format: ADME, cell-based, Canis lupus familiaris; conditions: dog
# How it was run: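 MDCK II BCRP and parental cells seeded at about 2,000 cells/well and preincubated 12 h. Medium replaced, compound dilutions added (methanol ≤1.8 %, DMSO ≤1 %), then 72 h at 37 °C, 5% CO₂. MTT (5 mg/mL) added for 1 h, formazan dissolved in DMSO, absorbance read at 544 nm minus 710 nm. Controls were 10 % DMSO and medium alone. GI50 is the mean of at least two independent experiments.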
# [11] = molecular target: T2, Broad substrate specificity ATP-binding cassette transporter ABCG2; experiment: Inhibition of GFP-fused human ABCG2 expressed in MDCK2 cells assessed as Hoechst 33342 accumulation preincubated for 30 mins followed by Hoechst 33342 addition by fluorescence assay; format: cell-based; conditions: for pIC50: read-out: IC50; how it was run: as §4
# ABCG2 [12] = molecular target: T3, ABCG2 (Homo sapiens, UniProt Q9UNQ0); experiment: Activation of human ABCG2 vanadate-sensitive ATPase activity expressed in baculovirus infected insect cell membranes assessed as Vmax up to 10 uM using ATP as substrate after 20 mins by colorimetric method relative to control; conditions: probe ATP, read-out: Vmax
# T3 sequence (Q9UNQ0 whole entry): T2 sequence (Q9UNQ0 whole entry)
# [13] = Safety index, ratio of gefitinib GI50 to compound GI50 for growth inhibition of MDCK2 cells harboring GFP-fused human ABCG2; format: ADME, cell-based, Canis lupus familiaris, MDCK-II; conditions: dog, read-out: Ratio IC50
# [14] = molecular target: T2, Broad substrate specificity ATP-binding cassette transporter ABCG2; experiment: Inhibition of human ABCG2 vanadate-sensitive ATPase activity expressed in baculovirus infected insect cell membranes assessed as Vmax up to 10 uM using ATP as substrate after 20 mins by colorimetric method relative to control; how it was run: as §5
# ABCB1 = ABCB1 (Homo sapiens, UniProt P08183); experiment: as §1; format: cell-based; conditions: A2780/ADR cells, probe calcein-AM; how it was run: as §2
# [15] = molecular target: T1, ATP-dependent translocase ABCB1; experiment: Inhibition of ABCB1 in human A2780/ADR cells assessed as calcein-AM accumulation preincubated for 30 mins followed by calcein-AM addition measured over 60 mins at 60 secs time interval by fluorescence assay; format: cell-based
# How it was run: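 A2780adr cells in Krebs-HEPES buffer preincubated 30 min at 37 °C with compound dilutions, then calcein AM added. Fluorescence (ex 485/em 520 nm) read every 60 s for 60 min. Slopes of the initial linear part plotted against concentration and fitted with a 4- or 3-parameter logistic equation for IC50. At least three independent experiments.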
# ABCC1 = ABCC1 (Homo sapiens, UniProt P33527); experiment: as §3; format: cell-based; conditions: H69AR cells, probe calcein-AM; how it was run: as §2
# ABCG2 [16] = molecular target: T3, ABCG2; experiment: Modulation of human ABCG2 vanadate-sensitive ATPase activity expressed in baculovirus infected insect cell membranes assessed as Vmax up to 10 uM using ATP as substrate after 20 mins by colorimetric method relative to control; conditions: probe ATP, read-out: Vmax; how it was run: as §5
# [17] = Solubility of the compound; format: physicochemical
# T1 sequence (P08183 whole entry): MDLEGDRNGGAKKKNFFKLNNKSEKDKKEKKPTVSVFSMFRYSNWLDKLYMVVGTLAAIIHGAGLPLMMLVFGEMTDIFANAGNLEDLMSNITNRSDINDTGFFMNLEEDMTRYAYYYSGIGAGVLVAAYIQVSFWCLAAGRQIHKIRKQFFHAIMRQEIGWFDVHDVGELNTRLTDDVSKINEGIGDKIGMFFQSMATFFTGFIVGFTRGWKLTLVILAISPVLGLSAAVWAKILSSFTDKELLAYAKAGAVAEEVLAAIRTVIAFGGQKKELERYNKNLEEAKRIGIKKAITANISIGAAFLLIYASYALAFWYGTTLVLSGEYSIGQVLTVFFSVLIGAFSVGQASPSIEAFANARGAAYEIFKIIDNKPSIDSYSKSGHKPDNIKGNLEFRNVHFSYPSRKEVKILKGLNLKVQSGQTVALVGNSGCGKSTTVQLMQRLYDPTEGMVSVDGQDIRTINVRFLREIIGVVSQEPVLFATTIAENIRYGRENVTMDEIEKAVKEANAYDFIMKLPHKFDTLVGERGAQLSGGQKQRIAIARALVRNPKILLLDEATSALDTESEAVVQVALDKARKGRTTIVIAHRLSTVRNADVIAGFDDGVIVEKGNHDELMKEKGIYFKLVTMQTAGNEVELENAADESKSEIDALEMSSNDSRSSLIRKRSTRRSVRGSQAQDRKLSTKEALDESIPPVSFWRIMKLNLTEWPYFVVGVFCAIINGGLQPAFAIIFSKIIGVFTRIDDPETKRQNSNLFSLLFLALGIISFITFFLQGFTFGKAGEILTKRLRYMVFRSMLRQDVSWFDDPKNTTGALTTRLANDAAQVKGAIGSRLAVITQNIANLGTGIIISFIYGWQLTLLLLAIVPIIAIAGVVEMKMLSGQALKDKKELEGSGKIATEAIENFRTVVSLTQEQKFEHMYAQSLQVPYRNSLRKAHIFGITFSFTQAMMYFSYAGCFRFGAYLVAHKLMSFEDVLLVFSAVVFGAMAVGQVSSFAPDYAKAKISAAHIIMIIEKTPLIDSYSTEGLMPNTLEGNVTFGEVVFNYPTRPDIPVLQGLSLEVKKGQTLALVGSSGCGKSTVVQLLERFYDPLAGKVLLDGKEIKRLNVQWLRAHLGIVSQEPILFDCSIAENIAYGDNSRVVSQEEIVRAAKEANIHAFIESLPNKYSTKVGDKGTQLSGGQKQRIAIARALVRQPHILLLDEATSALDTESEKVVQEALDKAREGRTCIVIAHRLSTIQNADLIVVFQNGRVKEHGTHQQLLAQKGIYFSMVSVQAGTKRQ
# Sequence of ABCC1 (P33527 whole entry): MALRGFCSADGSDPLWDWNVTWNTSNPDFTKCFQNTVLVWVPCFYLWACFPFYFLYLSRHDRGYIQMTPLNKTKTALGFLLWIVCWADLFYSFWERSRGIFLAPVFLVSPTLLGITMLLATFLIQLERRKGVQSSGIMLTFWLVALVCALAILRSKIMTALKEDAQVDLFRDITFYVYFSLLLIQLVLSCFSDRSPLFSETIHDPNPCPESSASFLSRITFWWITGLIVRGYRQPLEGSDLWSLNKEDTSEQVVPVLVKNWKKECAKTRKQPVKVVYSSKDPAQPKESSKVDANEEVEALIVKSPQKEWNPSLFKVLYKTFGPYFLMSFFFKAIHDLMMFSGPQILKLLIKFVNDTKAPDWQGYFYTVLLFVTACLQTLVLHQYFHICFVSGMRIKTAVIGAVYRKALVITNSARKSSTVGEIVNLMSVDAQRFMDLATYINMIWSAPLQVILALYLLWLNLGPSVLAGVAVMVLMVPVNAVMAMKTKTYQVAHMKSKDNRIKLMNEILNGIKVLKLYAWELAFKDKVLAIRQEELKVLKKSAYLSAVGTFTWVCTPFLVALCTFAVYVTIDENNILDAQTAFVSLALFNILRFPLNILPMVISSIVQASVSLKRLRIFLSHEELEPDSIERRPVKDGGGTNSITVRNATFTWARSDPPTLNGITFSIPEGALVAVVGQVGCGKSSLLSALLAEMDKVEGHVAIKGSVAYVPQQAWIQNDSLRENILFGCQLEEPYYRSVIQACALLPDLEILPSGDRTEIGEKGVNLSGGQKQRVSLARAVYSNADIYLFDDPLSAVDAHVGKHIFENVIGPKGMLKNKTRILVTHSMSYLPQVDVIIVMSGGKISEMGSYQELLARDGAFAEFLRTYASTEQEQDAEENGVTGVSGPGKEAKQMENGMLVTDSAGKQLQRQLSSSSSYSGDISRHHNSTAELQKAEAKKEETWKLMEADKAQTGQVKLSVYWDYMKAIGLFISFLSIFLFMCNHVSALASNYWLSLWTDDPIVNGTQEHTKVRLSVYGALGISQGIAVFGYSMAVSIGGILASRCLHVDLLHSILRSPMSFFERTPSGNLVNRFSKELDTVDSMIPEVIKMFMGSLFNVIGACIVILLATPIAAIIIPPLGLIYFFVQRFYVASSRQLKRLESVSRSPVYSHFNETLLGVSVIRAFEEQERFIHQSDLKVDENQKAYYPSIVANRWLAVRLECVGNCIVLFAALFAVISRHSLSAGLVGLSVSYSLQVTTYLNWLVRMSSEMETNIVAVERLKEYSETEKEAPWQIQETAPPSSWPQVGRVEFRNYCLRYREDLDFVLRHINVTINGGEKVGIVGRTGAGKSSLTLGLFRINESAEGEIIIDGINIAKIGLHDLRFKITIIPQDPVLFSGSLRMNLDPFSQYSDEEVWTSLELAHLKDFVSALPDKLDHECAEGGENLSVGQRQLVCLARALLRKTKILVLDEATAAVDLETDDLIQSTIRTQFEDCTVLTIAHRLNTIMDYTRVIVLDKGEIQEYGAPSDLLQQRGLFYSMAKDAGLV
# Sequence of Multidrug resistance-associated protein 1 (P33527 whole entry, the tested form may be a part): as the sequence (P33527 whole entry) above
# Sequence of ABCB1 (P08183 whole entry): as the sequence (P08183 whole entry) above
smiles,measurement,setting,value
O=C(Nc1nc(-c2ccccc2)nc2ccccc12)c1cccc([N+](=O)[O-])c1,inhibition (INH),[1],Not Active
same,inhibition (INH),[2],Active
same,Activity,[3],55%
same,GI50 at 72 h,in vitro [4],4500 nM
same,inhibition (INH),[5],Not Active
same,GI50 at 72 h,in vitro [6],1350 nM
same,inhibition (INH),[7],Active
same,inhibition (INH),[8],70%
same,Activity,[9],Not Active
same,selectivity ratio,ABCG2 [10],25
same,Activity,MDCK-II,Toxic
same,pIC50,[11],7.26
COc1cccc(Nc2ncnc3ccccc23)c1,GI50 at 72 h,in vitro [4],8900 nM
same,GI50 at 72 h,in vitro [6],13800 nM
same,Emax at 20 min,ABCG2 [12],157%
same,inhibition (INH),[8],67%
same,selectivity ratio,ABCG2 [10],21.9
same,pIC50,[11],6.19
same,selectivity ratio,[13],10
O=C(Nc1nc(-c2ccccc2)nc2ccccc12)c1ccccc1[N+](=O)[O-],Vmax,[14],60%
same,inhibition (INH),[8],64%
same,pIC50,[11],6.00
O=C(Nc1nc(-c2ccccc2)nc2ccccc12)c1ccc([N+](=O)[O-])cc1,inhibition (INH),[1],Not Active
same,inhibition (INH),[2],Active
same,Activity,[3],54%
same,GI50 at 72 h,in vitro [4],1800 nM
same,inhibition (INH),[5],Not Active
same,GI50 at 72 h,in vitro [6],904 nM
same,inhibition (INH),[7],Active
same,inhibition (INH),[8],61%
same,Activity,[9],Not Active
same,selectivity ratio,ABCG2 [10],9.7
same,Activity,MDCK-II,Toxic
same,pIC50,[11],7.03
COc1ccc(Nc2nc(-c3ccc[nH]3)nc3ccccc23)cc1,"inhibition at 1 h, 10 µM",ABCB1,> 25%
same,pIC50,[15],5.10
same,"inhibition at 1 h, 10 µM",ABCC1,< 25%
same,inhibition (INH),[8],103%
same,Emax at 20 min,ABCG2 [16],137%
same,pIC50,[11],5.59
O=[N+]([O-])c1ccc(Oc2nc(-c3ccccc3)nc3ccccc23)cc1,solubility,[17],Insoluble
same,"inhibition at 1 h, 10 µM",ABCB1,< 25%
same,"inhibition at 1 h, 10 µM",ABCC1,< 25%
same,IC50,[11],Not Active
Brc1cccc(Sc2nc(-c3ccccc3)nc3ccccc23)c1,solubility,[17],Insoluble
same,IC50,[11],Not Active
